Reference: ChEMBL document CHEMBL2311408, “Inhibition of norovirus 3CL protease by bisulfite adducts of transition state inhibitors” (Bioorg Med Chem Lett, 2013)

Key:
[1] = Inhibition of Norovirus recombinant 3CL protease using Edans-EPDFHLQGPEDLAK-Dabcyl as substrate for 30 mins by fluorometry
Norovirus = experiment: Antiviral activity against Norovirus infected in human HG23 cells; type: functional; details: read-out: ED50 (the source's name)
Procedure, shortened: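 Norovirus replicon-bearing cells, with inhibition of viral replication reported as ED50 in μM.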

[2] = Cytotoxicity against human HG23 cells up to 320 uM; type: cell-based
[3] = Stability of the compound in buffer solution at pH 7.4 assessed as formation of aldehyde form of compound within 1 hr; type: physicochemical; details: pH 7.4, 1 h
Procedure, shortened: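 The bisulfite adduct was placed in buffer solution at pH 7.4. Over about one hour, it was followed for dissociation to the free aldehyde and for hydration of that aldehyde.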

[4] = Aqueous stability of the compound in DMSO/water after 24 hrs by Mass spectrometry; type: physicochemical
Procedure, shortened: (§1)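 The bisulfite adduct was placed in water. The species present (intact bisulfite adduct or hydrated aldehyde) were examined after 5 min of exposure and again after 24 h.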

[5] = Aqueous stability of the compound assessed as compound hydration in DMSO/water after 5 mins by Mass spectrometry; type: physicochemical; procedure, shortened: as §1

Structure (SMILES) | IC50 [1] | EC50 (Norovirus) | Activity [2] | Stability [3] | Stability [4] | Stability [5]
CCOC(=O)N[C@@H](C)C(=O)N[C@@H](CC1CCNC1=O)C(O)(C(=O)NC1CC1)S(=O)(=O)[O-].[Na+] (stereo partly specified) | 5300 nM | 800 nM | Non-toxic | – | – | –
CCCC[C@H](NC(=O)OCc1ccccc1)C(=O)N[C@H](C=O)CC1CCNC1=O (stereo partly specified) | 4500 nM | 1200 nM | Non-toxic | – | – | –
O=C[C@H](CC1CCNC1=O)NC(=O)[C@H](CC1CCCCC1)NC(=O)OCc1ccccc1 (stereo partly specified) | 500 nM | 50 nM | Non-toxic | – | – | –
CC(C)C[C@H](NC(=O)OCc1ccc(F)cc1)C(=O)N[C@H](C=O)CC1CCNC1=O (stereo partly specified) | 1800 nM | 500 nM | Non-toxic | – | – | –
O=C(N[C@@H](Cc1ccccc1)C(=O)N[C@@H](CC1CCNC1=O)C(O)S(=O)(=O)[O-])OCc1ccccc1.[Na+] (stereo partly specified) | – | 1100 nM | Non-toxic | – | – | –
CC(C)C[C@H](NC(=O)OCc1cccc(F)c1)C(=O)N[C@@H](CC1CCNC1=O)C(O)S(=O)(=O)[O-].[Na+] (stereo partly specified) | – | 200 nM | Non-toxic | – | – | –
CCCC[C@H](NC(=O)OCc1ccccc1)C(=O)N[C@@H](CC1CCNC1=O)C(O)S(=O)(=O)[O-].[Na+] (stereo partly specified) | – | 1300 nM | Non-toxic | – | – | –
O=C(N[C@@H](CC1CCCCC1)C(=O)N[C@@H](CC1CCNC1=O)C(O)S(=O)(=O)[O-])OCc1ccccc1.[Na+] (stereo partly specified) | – | 60 nM | Non-toxic | – | – | –
CCC[C@H](NC(=O)OCc1ccccc1)C(=O)N[C@H](C=O)CC1CCNC1=O (stereo partly specified) | 6100 nM | 2300 nM | Non-toxic | – | – | –
CC(C)C[C@H](NC(=O)OCCc1ccccc1)C(=O)N[C@H](C=O)CC1CCNC1=O (stereo partly specified) | 1900 nM | 1100 nM | Non-toxic | – | – | –
CC(C)C[C@H](NC(=O)OCc1cccc(F)c1)C(=O)N[C@H](C=O)CC1CCNC1=O (stereo partly specified) | 700 nM | 300 nM | Non-toxic | – | – | –
O=C[C@H](CC1CCNC1=O)NC(=O)[C@H](Cc1ccccc1)NC(=O)OCc1ccccc1 (stereo partly specified) | 5100 nM | 1800 nM | Non-toxic | – | – | –
CCC[C@H](NC(=O)OCc1ccccc1)C(=O)N[C@@H](CC1CCNC1=O)C(O)S(=O)(=O)[O-].[Na+] (stereo partly specified) | – | 1500 nM | Non-toxic | – | – | –
CC(C)C[C@H](NC(=O)OCCC1CCCCC1)C(=O)N[C@@H](CC1CCNC1=O)C(O)S(=O)(=O)[O-].[Na+] (stereo partly specified) | – | 300 nM | Toxic | – | – | –
CC(C)C[C@H](NC(=O)OCc1ccccc1)C(=O)N[C@@H](CC1CCNC1=O)C(O)S(=O)(=O)[O-].[Na+] (stereo partly specified) | – | 300 nM | Non-toxic | Stable | Stable | –
CC(C)C[C@H](NC(=O)OCCc1ccccc1)C(=O)N[C@@H](CC1CCNC1=O)C(O)S(=O)(=O)[O-].[Na+] (stereo partly specified) | – | 1000 nM | Non-toxic | – | – | –
CC(C)C[C@H](NC(=O)OCCC1CCCCC1)C(=O)N[C@H](C=O)CC1CCNC1=O (stereo partly specified) | 600 nM | 300 nM | Toxic | – | – | –
CC(C)C[C@H](NC(=O)OCc1ccc(F)cc1)C(=O)N[C@@H](CC1CCNC1=O)C(O)S(=O)(=O)[O-].[Na+] (stereo partly specified) | – | 400 nM | Non-toxic | – | – | –
CC(C)C[C@H](NC(=O)OCc1ccccc1)C(=O)N[C@H](C=O)CC1CCNC1=O (stereo partly specified) | 600 nM | 200 nM | Non-toxic | – | – | Unstable
